A short description of data set [1]: folding enthalpy; higher = less favourable; fluorescence melt of hairpins on a sequencing array, two-state fit. Conditions: sodium 0.088 M. Summed up:
(§1)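 Cy3 signals were normalised both to pre-quench Cy3 and to control constructs. They came from library hairpins carrying annealed Cy3 and quencher oligos on a sequenced MiSeq flow cell, imaged in 50 mM Na-HEPES pH 8.0, 25 mM NaCl, in 2.5 °C steps up to 60 °C. Bootstrapped two-state fits gave melting temperature and folding enthalpy, and four replicates were combined by inverse variance. Fitted temperatures were then raised by 9.35 °C to match UV melts.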

Data set [2] in a line: melting temperature; fluorescence melt of hairpins on a sequencing array, two-state fit, raised by 9.35 °C to match UV melts. Particulars: sodium 0.088 M. Summed up:
as §1

Take GAGCGGCGAAAGCCACTC (((.(((....))).))): in data set [1], the folding enthalpy is -24.5 kcal/mol. The Tm in data set [2] was determined as 58 °C.
For GGCTTCGAAAGAATCGCC ((((((....)))..))), in that order: -27.7 kcal/mol and 35.8 °C.
Consider GGTGGCGAAAGCCTTACC ((((((....)))..))), for which, in data set [1], the folding enthalpy was -14 kcal/mol. Moreover, the Tm in data set [2] turned out to be 40.2 °C.
The like results for GCGTTCGGAAACAAACGC (((((.(....).))))) were, in that order, -34.6 kcal/mol and 47.9 °C.
The like results for TCGTTGAAAAACGA (((((....))))) were, in that order, -20.3 kcal/mol and 44.7 °C.
For GTCAACGAAAGTTGGAC ((((((....))).))), in that order: -13.2 kcal/mol and 39.7 °C.
As to GGCCGGACGAAAGTCGCC (((..(((....)))))), the folding enthalpy in data set [1] is -21.5 kcal/mol. Further, the Tm in data set [2] is 50 °C.
The like results for GATCAAAAGGTTGATC ((((((....)))))) were, in that order, -23.9 kcal/mol and 36.1 °C.
The like results for GTCCTCCGAAAGGACGAC (((.(((....))).))) were, in that order, -26.1 kcal/mol and 49.7 °C.
For CGCCCGGAAACGGTGGCG ((((((....)))..))), in that order: -28.6 kcal/mol and 54.9 °C.
With GTTCCCCGAAAGGGAAAC (((.(((....))).))), the folding enthalpy in data set [1] was -19.3 kcal/mol. Further, the Tm in data set [2] was 46.5 °C.
Consider GATCAATTTTTGATC ((((((...)))))), for which the folding enthalpy in data set [1] is -33.6 kcal/mol. Also, the Tm in data set [2] came out at 45.9 °C.
As for GATCCGCCTCGGATC ((((((...)))))), the folding enthalpy in data set [1] was -30 kcal/mol. For the same sequence, the Tm in data set [2] was found to be 56.7 °C.
For GCTTCGGGAAACTGGAGC (((.(.(....).).))), in that order: -32.7 kcal/mol and 39.1 °C.
On to GAGCGCGGAAACACGCCC (.(((.(....).))).), for which the folding enthalpy in data set [1] is -12 kcal/mol. Besides, in data set [2], the Tm was 38.4 °C.
As for GTGACTGGAAACGGTCAC (((((.(....).))))), in data set [1], the folding enthalpy is -49.6 kcal/mol. Besides, the Tm in data set [2] is 53.2 °C.
Consider GCATCCCGAAAGGGCTGC (((.(((....))).))), for which, in data set [1], the folding enthalpy is -36.2 kcal/mol. Also, the Tm in data set [2] was determined as 56.2 °C.
For GCAGAGCGAAAGCTTGC (((.(((....)))))), in that order: -20.6 kcal/mol and 53.7 °C.
As for GTTGAGGGAAACTTCAAC (((((.(....).))))), the folding enthalpy in data set [1] was -33.6 kcal/mol. In addition, in data set [2], the Tm worked out at 40.5 °C.
For GGGCTGTCGAAAGACCCC (((..(((....)))))), in that order: -18.4 kcal/mol and 44.1 °C.
Take GGGAAAGCGAAAGCTCCC (((..(((....)))))): the folding enthalpy in data set [1] is -20.9 kcal/mol. The Tm in data set [2] came to 51.8 °C.
For GTCACCCGAAAGGGCGAC (((.(((....))).))), in that order: -35.7 kcal/mol and 58.9 °C.
For GCTTTTCGAAAGAAGAGC (((.(((....))).))), in that order: -30.7 kcal/mol and 47.4 °C.
For GGATACGAAAGTATTTCC ((((((....)))..))), in that order: -24.9 kcal/mol and 28.1 °C.
Turning to GCTGTTCGAAAGAAGAGC (((.(((....))).))), the folding enthalpy in data set [1] was -37.2 kcal/mol. Besides, in data set [2], the Tm was 50.6 °C.
The like results for GATCGTTCTACGATC ((((((...)))))) were, in that order, -35.3 kcal/mol and 59.6 °C.
For GATCACAGGGGTGATC ((((((....)))))), in that order: -33.6 kcal/mol and 56.2 °C.
The like results for GTACTCACGAAAGTGTAC (((..(((....)))))) were, in that order, -11 kcal/mol and 31.9 °C.
Regarding GCCCGGCGAAAGCGGAGC ((.(.((....)).).)), the folding enthalpy in data set [1] was -14.8 kcal/mol. Moreover, the Tm in data set [2] worked out at 54.8 °C.
Take GTAAACGAAAGTTTTAC ((((((....))).))): the folding enthalpy in data set [1] was -18.5 kcal/mol. In addition, in data set [2], the Tm was 36.5 °C.
For GAGGCCGAAAGGCGCCTC ((((((....)))..))), in that order: -12.4 kcal/mol and 42 °C.
For GACTTAACGAAAGTTGTC (((..(((....)))))), in that order: -16.8 kcal/mol and 32.2 °C.
The like results for GAGAGAACGAAAGTTCTC (((..(((....)))))) were, in that order, -14.7 kcal/mol and 52.5 °C.
Take GGGTGTCCGAAAGGACCC (((..(((....)))))): in data set [1], the folding enthalpy is -14 kcal/mol. For the same sequence, the Tm in data set [2] was 55 °C.
For GATCCAAGATGGATC ((((((...)))))), in that order: -34 kcal/mol and 49 °C.
The like results for GCAAACGCGAAAGCGTGC (((..(((....)))))) were, in that order, -13.7 kcal/mol and 55.7 °C.
For GTGGCGGGAAACCACCAC ((((.((....)).)))), in that order: -35.4 kcal/mol and 51.5 °C.

Values taken from the array DNA melting data of Ke et al. (doi:10.1101/2024.01.08.574731).
